In ChEMBL document CHEMBL1255333, “Comparison of the in vitro efficacies of moxifloxacin and amoxicillin against Listeria monocytogenes” (2008):
The source made the active and inactive calls.

How the values were obtained:
[1] = system: Listeria monocytogenes; assay: Antibacterial activity against intracellular Listeria monocytogenes EGDe infected in bone marrow-derived BALB/c mouse macrophage assessed as reduction in bacterial count at four-eitght times of MIC after 3 hrs; format: functional, organism-based
Procedure, shortened: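 Bone marrow macrophages from BALB/c mice (7-8 weeks) were differentiated for 7 days in RPMI 1640 with 10% decomplemented FCS and 10% L-cell medium, at 37°C and 10% CO2. Cells at 3 x 10^5/ml were infected for 15 min at a bacteria:macrophage ratio of 10:1, washed, and preincubated for 45 min. They were then given antibiotic for up to 24 h, lysed in 0.1% Triton X-100, and plated in triplicate. Results are CFU/well, means ± SE of three experiments.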

[2] = system: Listeria monocytogenes; assay: Antibacterial activity against intracellular Listeria monocytogenes EGDe infected in bone marrow-derived BALB/c mouse macrophage assessed as reduction in the formation of filopodium-like projections at >= MIC after 48 hrs by microscopy; format: functional, organism-based
[3] = system: Listeria monocytogenes; assay: Antibacterial activity against intracellular Listeria monocytogenes EGDe infected in bone marrow-derived BALB/c mouse macrophage assessed as prevention of bacterial release and spread of infection by preventing macrophage lysis after 24 hrs; format: functional, organism-based
[4] = system: Listeria monocytogenes; assay: Antibacterial activity against extracellular Listeria monocytogenes EGDe at four times of MIC by time-kill study; format: functional, organism-based
Procedure, shortened: (§1)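 EGDe inoculum of 5 x 10^8 bacteria in Mueller-Hinton broth at 37°C. Antibiotic was added at 1x, 4x, 8x or 400x MIC. Counts were done in triplicate at set times by plating serial 10-fold dilutions on BHI agar, with or without 2 µg/ml moxifloxacin, for 48 h. Results are CFU/ml, means ± SE of three experiments. Bactericidal was defined as a >3-log10 drop at 24 h.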

[5] = system: Listeria monocytogenes; assay: Antibacterial activity against intracellular Listeria monocytogenes EGDe infected in bone marrow-derived BALB/c mouse macrophage assessed as reduction in the number of infected macrophages after 3 hrs; format: functional, organism-based
Procedure, shortened: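 Infected BALB/c bone marrow macrophages were stained with May-Grunwald-Giemsa and examined microscopically to determine the infection rate. Observations were made at 3, 6 and 24 h of exposure to antibiotic at 1x MIC or Cmax, or with no antibiotic.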

[6] = system: Listeria monocytogenes; assay: Antibacterial activity against extracellular Listeria monocytogenes EGDe at 400 times of MIC by time-kill study; format: functional, organism-based; procedure, shortened: as §1
[7] = system: Listeria monocytogenes; assay: Antibacterial activity against extracellular Listeria monocytogenes EGDe at MIC by time-kill study; format: functional, organism-based; procedure, shortened: as §1
[8] = system: Listeria monocytogenes; assay: Antibacterial activity against intracellular Listeria monocytogenes EGDe infected in bone marrow-derived BALB/c mouse macrophage assessed as changes in morphology of intracellular bacteria observed to be ghostly, chained, and elongated at >= MIC after 48 hrs by microscopy; format: functional, organism-based
[9] = system: Listeria monocytogenes; assay: Antibacterial activity against extracellular Listeria monocytogenes EGDe assessed as reduction in bacterial count at eight times of MIC after 24 hrs by time-kill study; format: functional, organism-based; procedure, shortened: as §1
[10] = system: Listeria monocytogenes; assay: Antibacterial activity against extracellular Listeria monocytogenes EGDe assessed as reduction in bacterial count at eight times of MIC after 6 hrs by time-kill study; format: functional; procedure, shortened: as §1
[11] = system: Listeria monocytogenes; assay: Antibacterial activity against extracellular Listeria monocytogenes EGDe assessed as reduction in bacterial count at four times of MIC after 6 hrs by time-kill study; format: functional; procedure, shortened: as §1
[12] = system: Listeria monocytogenes; assay: Antibacterial activity against extracellular Listeria monocytogenes EGDe assessed as reduction in bacterial count at four times of MIC after 24 hrs by time-kill study; format: functional, organism-based; procedure, shortened: as §1

Row | Compound | Activity [1] | Activity [2] | Activity [3] | Activity [4] | Activity [5] | Activity [6] | Activity [7] | Activity [8] | Activity [9] | log10CFU/ml [10] | log10CFU/ml [11] | Activity [12]
1 | CC1(C)S[C@@H]2[C@H](NC(=O)[C@H](N)c3ccc(O)cc3)C(=O)N2[C@H]1C(=O)O | inactive | inactive | inactive | Active | inactive | Active | inactive |  |  |  |  | 
2 | COc1c(N2C[C@@H]3CCCN[C@@H]3C2)c(F)cc2c(=O)c(C(=O)O)cn(C3CC3)c12 [MOXIFLOXACIN] | Active | Active | Active | Active |  |  | inactive | Active | Active | 3 | 3 | Active
